Test results published in article PMC8336461 (Chemical Science, 2021).

Legend:
[1] = tested on: T. brucei brucei Lister 427 bloodstream-form parasites; assay: T. brucei cell viability assay; assay type: cell-based; conditions: Trypanosoma brucei, 48 h, read-out: T. brucei EC50
In short: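 Parasite EC50 reported as the mean ± standard error of 3 biological replicates. Each biological replicate's EC50 was calculated from technical triplicate data.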

[2] = Hep G2 cytotoxicity assay; assay type: cell-based; conditions: human, Hep G2 cells
T. brucei = conditions: read-out: EC50 against T. brucei; cited from earlier work
[3] = tested on: extracellular L. amazonensis; conditions: read-out: EC50 against L. amazonensis; cited from earlier work

SMILES | EC50 [1] [µM] | CC50 at 72 h [2] [µM] | EC50 (T. brucei) [µM] | EC50 [3] [µM]
COC(=O)c1[nH]c(C(=O)OC)c(-c2c[nH]c3ccc(Cl)cc23)c1-c1c[nH]c2ccc(Cl)cc12 [Compound 12, lynamicin D] | 8.3 ± 1 | > 10 | – | –
COC(=O)c1[nH]cc(-c2c[nH]c3ccc(Cl)cc23)c1-c1c[nH]c2ccc(Cl)cc12 [Compound 13, lynamicin A] | 8.2 ± 0.45 | > 10 | – | –
CC1(C)OB(O)c2cc(NC(=O)c3ccc(F)cc3C(F)(F)F)ccc21 [acoziborole] | – | – | 0.6 | –
CCCCCCCCCCCCCCCCOP(=O)([O-])OCC[N+](C)(C)C [miltefosine] | – | – | – | 1.2
